# Compounds with a hit are over-represented: about 1.7% of the library has one in this group of screens.
# PABP FP inh: blocks human PABP binding to poly(A) RNA. AID 2014. inhibition, % at 35 µM. P11940. 290,000 tested, 1% active. fluorescence polarization;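 further: calls also rest on retests at 20 µM and on dose response follow-up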
# PABP1 MLLE inh: blocks PAM2 peptide binding to the PABP1 MLLE domain; GST-MLLE / FITC-PAM2 fluorescence polarization; inhibition, % at 20 µM; 360,000 tested, 0.36% active; in the data active means inhibition above about 35%, passing the limit was not always enough;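 further: plate controls were DMSO wells with GST-MLLE for no effect and wells lacking GST-MLLE protein for full effect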
# eIF4H FP inh: inhibitors of RNA binding by human eIF4H. Q15056. eIF4H fluorescence polarization binding assay. inhibition, % at 35 µM. 290,000 tested, 0.94% active. AID 2012;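 further: calls also rest on retests at 20 µM and on dose response follow-up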
# MT1-MMP act inh: inhibitors of human MT1-MMP activation; HT1080 RFP-PRO-GFP cells, GFP/RFP ratio fluorescence, overnight; percent of plate control window, DMSO zero; AID 651647; 360,000 tested, 0.061% active; GFP/RFP ratio change, % at 20 µM;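 active means GFP/RFP ratio change of at least 30% with cell ATP level not reduced by more than half and red fluorescence within 50% of control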
#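 Assay system – RFP-PRO-GFP reporter HT1080 cells · Compound dosing – single dose of 20 µM compound, 1% DMSO final · Incubation – overnight compound exposure at 37 °C · Measure – GFP/RFP fluorescence ratio · Benchmarks – DMSO wells and RFP-L50D-GFP cells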
# SKN-1 inh: inhibitors of C. elegans SKN-1 | C. elegans VP596 Pgst-4::GFP/RFP ratio, acrylamide-induced, 24 h | inhibition, % at 21.8 µM | 360,000 tested, 0.49% active;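 active means interference check ratio from 0.5 to 1.5 plus GFP to RFP signal ratio inhibition reaching or exceeding a fixed threshold, cut at about 30% in these data, passing the limit was not always enough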
# * marks the source's active call; other numbers are inactive results; ? = inconclusive; . = not tested or not shown; + = active, no number; ! = a repeat was not active. Unless noted, how the calls were made is not given here.
SMILES,PABP FP inh,PABP1 MLLE inh,eIF4H FP inh,MT1-MMP act inh,SKN-1 inh
O=C(N/N=C/c1ccc(-c2ccc(Cl)c(C(=O)O)c2)o1)c1cc2c(ccc3ccccc32)o1,76*,-7,76*,-3,-5
CCCCCCn1c(CN2CCC(C)CC2)nc2c1c(=O)n(C)c(=O)n2C,-1,21,2,-5,0
COc1ccc(NC(=O)c2ccco2)cn1,?,52*,?,-12,25
O=C(NCCCO)C(=O)Nc1cc2c3c(c1)CCC(=O)N3CCC2,3,3,-14,-4,-12
CCOC(=O)c1c(NC(=S)NC)sc2c1CC(C)(C)SC2,-6,9,52*,-2,14
CCN(CC)Cc1c(O)ccc2c1O/C(=C\C=C\c1ccccc1)C2=O,?,-9,?,-112,-17
CCN1CCN(S(=O)(=O)c2ccc(Cl)c(C(=O)NC(C)c3ccccc3Cl)c2)CC1 (stereo not given),.,1,.,3,19
O=C(Nc1c(Br)cc2c(c1Br)Cc1ccccc1-2)C(Cl)Cl,.,4,.,-7,6
CCCCN(C(=O)Cc1ccc2c(c1)OCCO2)c1c(N)n(CC(C)C)c(=O)[nH]c1=O,.,15,.,3,16
CCN(CC)S(=O)(=O)c1cc(NC(=O)C(C)N2CCc3ccccc32)ccc1C (stereo not given),72,-11,+,-4,6
O=C(NC(=S)Nc1cccc2cccnc12)c1cccs1,-17,48*,4,2,-10
Fc1ccc(OCc2nc(-c3cccs3)no2)cc1,-21,11,-4,3,39*
COc1ccc(NC(=O)CSCc2cc(=O)n3nc(C4CC4)sc3n2)cc1,-2,9,0,-2,8
Cc1ccc(C(c2cc(Cl)c3cccnc3c2O)N2CCN(C)CC2)cc1 (stereo not given),26,48*,30,-2,-9
O=C1/C(=C/c2ccc(Br)cc2)Oc2cc(O)ccc21,36*,-46,61,-12,3
CCOc1ccc(C(=O)CCC(=O)N(CC)CC(=O)NCc2ccc(Cl)cc2)cc1,-7,-4,-6,-3,12
COC(=O)C1C(O)=C(C(C)=Nc2cccc3ccccc23)C(=O)CC1(C)C (stereo not given),30*,3,?,3,7
O=C(C(=O)N1CCN(C(=O)c2ccco2)CC1)c1cc2ccccc2o1,.,.,.,-1,0
CC(=O)Nc1cccc(OCC(=O)NS(=O)(=O)c2ccc(Cl)cc2)c1,8,-6,5,-2,35*
Cc1ccc(S(=O)(=O)NC(CC(C)C)C(=O)Oc2ccc3c4c(c(=O)oc3c2)CCC4)cc1 (stereo not given),0,-13,-5,0,4
CC1CCCN(C(=O)CNS(=O)(=O)c2cccs2)C1 (stereo not given),17,-6,-3,-2,7
CC(NC(=O)c1cccs1)C(S)c1ccccc1 (stereo not given),12,43*,-11,-5,19
COc1cc(/C=N/OCC(=O)Nc2ccc(OC(F)F)cc2)ccc1OCc1ccccc1,0,-57,66*,-14,2
COc1ccc(CNC(=O)COC(=O)c2ccc(OCc3c(C)noc3C)cc2)cc1OC,-8,-30,90*,1,1
COCC(=O)Nc1nnc(COc2ccc(Cl)cc2)s1,13,-7,2,1,-4
SMILES,PABP FP inh,PABP1 MLLE inh,eIF4H FP inh,MT1-MMP act inh,SKN-1 inh
O=c1oc2ccccc2c(Nc2cccc(O)c2)c1[N+](=O)[O-],71*,0,84*,-6,-7
CSc1ccc(S(=O)(=O)NCC(=O)OCC(=O)N(C)CC(=O)Nc2ccc(F)cc2)cc1[N+](=O)[O-],.,-14,.,-1,8
COC(=O)CCCC1=CC2=C(c3ccccc3)C(=O)C(C)(OC(=O)C3CCCC3)C(=O)C2=CN1CCCCO (stereo not given),4,14,1,-1,-5
O=C(O)CCN1C(=O)C(=C2CCCCCC2)SC1=S,29,45*,-7,-3,-16
O=C1OC(c2ccc3c(c2)OCO3)=N/C1=C\c1ccc(C(=O)O)cc1,-1,0,55*,7,-2
Cc1ccc(CN2CCN(Cc3cc(=O)c4ccccc4[nH]3)CC2CCO)o1 (stereo not given),25,11,58*,-3,-9
NC(=O)c1cc(N)ccc1N1CCCCC1,5,20,8,0,-6
COc1ccc(-c2ccc3c(c2)[C@@H]2C[C@H](N(C)C(=O)Nc4ccccc4)[C@H]([C@H](C)O)C(=O)N2CC3)cc1,.,-2,.,3,17
Cc1ccc(C)c(OCCCCN2CCNCC2)c1C,12,7,-9,1,-16
O=C(NC(=S)Nc1ccc(NC(=O)c2ccco2)cc1)c1ccccc1,-2,19,-7,-2,-10
FC(F)(F)c1cccc(-c2ccn3ncnc3n2)c1,12,0,1,6,-3
CC(C)CC(=O)Nc1ncc([N+](=O)[O-])s1,16,22,-7,1,-5
Fc1ccc(SCCc2ccncc2)cc1,-11,43*!,-3,3,-13
Cc1ccc(-c2nnc(-c3cccs3)o2)cc1,-4,-13,-13,-4,36*
COC(=O)c1c(N)[nH]c(C(=O)c2ccccc2)c1-c1ccc(Cl)cc1,.,.,.,2,6
Cc1nc2ccccc2c(=O)n1/N=C/c1c(O)ccc2oc3c(c12)CCCC3,63*,-4,22*,-11,2
CC(=O)Nc1ccc(NC(=O)C(C)OC(=O)/C(C#N)=C/c2ccc(N(C)C)cc2)cc1 (stereo not given),.,36,.,-49,57
CC1=NN(c2ccc(Cl)c(C(=O)O)c2)C(=O)C1,-5,12,9,2,4
S=C(Nc1ccc(Cl)cc1)c1sc(N2CCCCC2)nc1N1CCOCC1,+,28,79*,10,-4
O=C(CN1C(=O)c2ccccc2S1(=O)=O)Nc1ncc(Cl)cc1Cl,.,49*,.,-10,12
O=C(Nc1csc(Cl)c1)c1ccccc1,.,10,.,-1,42*
CC1=C/C(=C\c2ccc(Br)o2)C(=O)O1,-2,2,86,1,-3
COC(=O)C1=C(C)N(Cc2ccccc2)C(=NCc2ccc(OC)cc2)N[C@H]1c1cccc(F)c1,58*,-115,1,-6,8
CCCN(CC(=O)Nc1ccc(C(C)=O)cc1)CC(=O)Nc1ccccc1C,56*,-21,?,-2,1
O=C(N/N=C/C=C\c1ccco1)c1ccccn1,44*,4,75*,-2,-1
CN(C)c1ccc(N=Nc2ccc(C(=O)O)cc2)cc1,64*,-16,70*,17,41*
Cc1nnc(N2C(=O)c3oc4ccccc4c(=O)c3C2c2ccco2)s1 (stereo not given),10,48*,22,0,-2
CCOC(=O)N1CCN(C(=O)c2ccc3c(c2)N(Cc2cccc(Cl)c2)C(=O)c2ccccc2S3=O)CC1 (stereo not given),-15,5,-13,-5,5

# Source: PubChem
